Source: publication PMC9798253 (Protein Science : A Publication of the Protein Society, 2023)

Legend:
[1] = test system: GST-tagged TRD domain of MECP2 (170–325 of NP_004983); assay: Peptide SPOT array binding of ADD peptides to GST-TRD; conditions: 25 nM GST-TRD; 1 h; ECL detection (anti-GST)
How it was run: (§1)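 The cellulose-bound peptide arrays included alanine-substituted variants. Purified protein was applied for 1 h. Detection used anti-GST (1:12,000) or anti-MBP (1:10,000) for 1 h, then HRP secondary for 1 h.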

[2] = test system: GST-TRD (TRD domain of MECP2); assay: GST-pulldown of MBP-ADD; type: binding; conditions: 1 μg each protein; 25 mM Tris/HCl pH 8, 200 mM KCl; 1 h, 6°C; SDS-PAGE
[3] = test system: ADD D529A/D530A/D531A triple mutant; assay: Peptide SPOT array binding of TRD peptides to ADD triple mutant; parameters: species or system human; conditions: 25 nM ADD mutant; 1 h; ECL detection
How it was run: as §1

| Substance | TRD binding of ADD peptides on SPOT array [1] | further results |
| --- | --- | --- |
| ADD 496–510: ADD surface peptide on SPOT array, WT sequence | showed TRD binding with the WT sequence |  |
| ADD 522–536: ADD surface peptide on SPOT array, WT sequence | showed TRD binding with the WT sequence |  |
| ADD 592–606: ADD surface peptide on SPOT array, WT sequence | showed TRD binding with the WT sequence |  |
| MBP-ADD: ADD domain of DNMT3A (476–614 of Q9Y6K1) as maltose‐binding protein (MBP) fusion |  | pulldown of MBP-ADD by GST-TRD [2]: strong and specific pulldown |
| TRD residues 214–228: 15mer SPOT peptide, TRD residues E214‐T228, WT peptide (EKSPGKLLVKMPFQT) |  | binding of ADD D529A/D530A/D531A triple mutant to TRD peptide on SPOT array [3]: Binding was lost |
